UCH37 inh: inhibitors of human UCH37 deubiquitinase, primary screen, biochemical, Ub-AMC cleavage, fluorescence; Ubiquitin carboxyl-terminal hydrolase isozyme L5 (Homo sapiens), Q9Y5K5; purified proteasome/UCH37; inhibition, % (concentration not given with the values); actives 0.33% (n = 330,000);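 active = mean inhibition over replicate wells above about 20%, limit read from the data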;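 also: 0% = compound-free wells with enzyme and 100% = wells lacking proteasome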
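assay system = human UCH37 enzyme supplied as purified proteasome complex | amount = proteasome at 0.15 nM in the dispensed enzyme solution | schedule = 30 min compound-proteasome preincubation then 25 min substrate reaction, room temperature | measured by = fluorescence, ex 355 nm, em 460 nm | benchmarks = no-proteasome wells (full inhibition) and compound-free wells (no inhibition)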
FAS-TE inh: FAS thioesterase domain inhibitors, primary screen, biochemical, fluorescence intensity, uHTS; Fatty acid synthase (Homo sapiens), P49327; recombinant FAS-TE, OMFH fluorogenic substrate, fluorescence endpoint; inhibition, % at 15 µM; actives 0.67% (n = 360,000); AID 602261, 2012;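 active = compounds whose normalised, plate-corrected inhibition of enzyme fluorescence in the single-dose primary screen is 50% or more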;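 also: 0% = DMSO with enzyme and 100% = substrate without enzyme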
HDAC3 inhib: HDAC3 deacetylase inhibitors, primary screen, biochemical, fluorescence, cell-free homogeneous; recombinant HDAC3, fluorogenic peptide/trypsin coupled; inhibition, % at 8.3 µM; actives 0.15% (n = 320,000); AID 2718, 2010; in the data active = inhibition above about 26%, passing the limit was not always enough; inconclusive = no clear call, values can overlap the other calls
ALR H2O2 inh: inhibitors of human ALR sulfhydryl oxidase, primary screen, biochemical, H2O2 detection, HRP-luminol luminescence, single point. purified ALR, DTT oxidation. inhibition, % (no concentration beside the values). actives 3.8% (n = 290,000). AID 485317, 2010;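 active = mean replicate inhibition above about 79%, with every replicate also reaching it, limit read from the data; inconclusive = only one of the two criteria met; inactive = mean below limit and not every replicate reaching it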
PfM18AAP inh-1: PfM18AAP inhibitors, malaria aminopeptidase, primary screen, biochemical, QFRET, recombinant enzyme | M18 aspartyl aminopeptidase (Plasmodium falciparum 3D7) | inhibition, % at 7.35 µM | H-Glu-NHMec fluorogenic cleavage | actives 1.2% (n = 290,000);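 active = inhibition above the campaign mean inhibition over all tested compounds plus 3 SD, cut at about 28% in these data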;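 also: 0% = plate median of test compound wells and 100% = 2 mM ZnCl2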
Rtt109 Vps75: inhibitors of C. albicans Rtt109/Vps75 HAT, primary screen, biochemical, ThioGlo CoA-SH fluorescence, plate reader. inhibition, % at 34.9 µM. Histone acetyltransferase RTT109 (Candida albicans (strain SC5314 / ATCC MYA-2876)), …. purified Rtt109/Vps75, 4 h. actives 0.16% (n = 330,000). AID 540336, 2011;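 active = inhibition of at least 50% in every replicate; inconclusive = best replicate reaches 50% inhibition but some replicates fall short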
PfM18AAP inh-2: PfM18AAP inhibitors, malaria aminopeptidase, confirmation, biochemical, QFRET, recombinant enzyme, triplicate. shares compounds with PfM18AAP inh-1. H-Glu-NHMec fluorogenic cleavage. inhibition, % at 7.35 µM. actives 28% (n = 2,400);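 active = mean inhibition over replicate wells above the hit cutoff set for the earlier primary screen, cut at about 29% in these data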;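 also: 0% = median of test compound wells and 100% = 2 mM ZnCl2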
CTSL1 confirm: cathepsin L1 inhibitors, retest, confirmation, counter-screen for PFM18AAP inhibitor project, biochemical, QFRET, triplicate; shares compounds with PfM18AAP inh-1; purified cathepsin L1, Z-Leu-Arg-MCA fluorescence; inhibition, % at 5.96 µM; 2,400 tested, under 10 active; AID 2178, 2009;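 active = average inhibition across replicates above the hit cutoff set in the earlier primary screen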;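 also: 0% = median of test compound wells and 100% = Z-Phe-Ala-diazomethylketone 1 µM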
An asterisk follows results filed as active; ? = inconclusive; / = no result given. Most compounds without a hit are left out; they make up all but 4.6% or so of the library.

SMILES	UCH37 inh	FAS-TE inh	HDAC3 inhib	ALR H2O2 inh	PfM18AAP inh-1	Rtt109 Vps75	PfM18AAP inh-2	CTSL1 confirm
Cc1cccc(OCC(=O)NCC(=O)NN=Cc2ccccc2)c1	1.2	/	/	/	/	/	/	/
CCCCc1c(O)nc(SCC(=O)Nc2ccc(OC)cc2)n(-c2ccc(C)c(C)c2)c1=O	/	-8.7	/	/	/	/	/	/
Cc1cc(N/N=C/c2ccc(O)cc2O)nc(-n2nc(C)cc2C)n1	/	-1.9	-1.7	/	50.8*	21.7	33.3*	0.7
Cc1sc2nc(CSCC(=O)Nc3ccc(C(F)(F)F)cc3)[nH]c(=O)c2c1C	-8.6	17.3	7.6	/	/	-2.1	/	/
NC(=O)CS(=O)(=O)c1ccc(Cl)cc1	2.0	-4.2	-2.5	-7.7	40.1*	-1.4	-55.6	-2.0
COc1cc(OC)c(OC)cc1/C=N/n1c(COc2ccccc2)n[nH]c1=S	/	3.1	2.9	-2.7	33.5*	-0.8	-0.6	1.0
COc1ccc(/C=C2\SC(=O)N(CC(=O)NN3CCN(C)CC3)C2=O)cc1OC	9.1	-7.2	5.3	-9.6	37.2*	16.4	-52.6	3.7
CCOC(=O)c1c(NC(=O)CSc2ncn[nH]2)sc(C)c1C	6.2	-91.9	12.0	/	48.3*	0.2	-0.2	1.1
CC(C)NC(=O)C1CCN(C(=O)C(C(=O)c2ccccc2)n2cc(Cl)ccc2=O)CC1 (stereo unspecified)	1.1	-4.1	-0.1	-5.4	3.0	1.8	/	/
CC(=O)Oc1ccc(C(=O)O)cc1OC(C)=O	1.5	-1.3	-3.1	23.8	70.2*	-2.2	50.4*	-5.4
Oc1ccc(/C=N/N(c2ccccc2)c2ccccc2)cc1O	/	10.0	0.8	98.7*	66.8*	1.3	41.8*	-7.6
COc1cc(/C=C/C(=O)CC(=O)/C=C/c2ccc(O)c(OC)c2)ccc1O	-2.1	7.9	18.5	34.9	35.2*	4.9	-4.2	-2.0
CNC(=S)NNC(=O)c1sccc1OCc1ccc(Cl)cc1Cl	5.2	-3.1	7.2	-2.6	-0.6	/	/	/
N#Cc1c(/N=C/c2ccco2)sc2c1CCCCC2	/	17.4	1.0	/	34.8*	-2.9	-31.0	2.2
COc1ccc(C(C)=NNc2nncc3ccccc23)cc1	3.2	/	/	/	/	/	/	/
O=C(O)c1ccc(C=NNC(=O)c2ccc(F)cc2)cc1	5.3	/	/	/	/	/	/	/
CCOC(=O)CN1NC2(CCC(C)CC2)NC1=S (stereo unspecified)	0.9	-6.8	2.5	-4.5	42.6*	-12.9	-47.9	-2.7
COc1ccc(NC(=O)NNC(=O)c2cc3occc3n2C)c(OC)c1	3.3	-7.0	1.5	68.8	60.8*	-1.6	38.2*	2.3
COc1ccc(-c2ccc3c(c2)S(=O)(=O)c2cccc(C(=O)N4CCN(c5ccccn5)CC4)c2C3=O)cc1OC	/	7.0	/	/	/	/	/	/
CC(=NNC(=O)Cc1ccc(F)cc1)c1ccc(F)cc1	1.0	/	/	/	/	/	/	/
CSc1nc(Oc2ccccc2)c2sccc2n1	-3.3	14.4	7.4	-5.0	-12.0	2.8	/	/
Cc1ccc(C(c2sc3ncnn3c2O)N2CCC(C)CC2)cc1 (stereo unspecified)	2.0	-40.4	9.1	?	55.9*	-8.4	-23.6	-0.4
O=C(Nc1nc(-c2ccccn2)cs1)Nc1ccc(F)cc1F	/	0.2	9.3	-5.7	48.0*	-10.0	0.3	2.0
COC(=O)C1CC(c2ccccc2)N(c2ccccc2)O1 (stereo unspecified)	/	3.4	/	/	/	/	/	/
COc1ccc(Nc2cc(C(=O)NCCCN3CCOCC3)c3ccccc3n2)cc1	5.4	-2.7	-1.5	64.4	-0.6	3.9	/	/
SMILES	UCH37 inh	FAS-TE inh	HDAC3 inhib	ALR H2O2 inh	PfM18AAP inh-1	Rtt109 Vps75	PfM18AAP inh-2	CTSL1 confirm
O=C(O)c1ccc2c(c1)C(=O)/C(=C\c1ccco1)C2=O	13.0	-5.4	5.0	32.8	42.5*	-2.8	40.0*	-5.8
CC(=O)NC(=S)Nc1ccc(NC(=S)NC(=O)/C=C/c2ccco2)cc1	4.6	-2.8	3.0	/	-6.0	2.1	/	/
COCc1cc(C2C(C(=O)c3ccco3)=C(O)C(=O)N2CCOCCO)ccc1O (stereo unspecified)	7.0	-3.4	-0.8	18.1	43.2*	4.0	-19.8	6.3
O=S(=O)(N=C(Nc1ccc(F)cc1)C(F)(F)F)c1ccccc1	0.0	/	/	/	/	/	/	/
COc1cc(C=NNC(=O)COc2ccccc2C)ccc1OC(=O)c1cccs1	-1.6	/	/	/	/	/	/	/
Cc1ccc(-n2cccc2/C=N/n2cnnc2)cc1Cl	/	-10.8	-2.1	-12.0	39.3*	-5.2	-38.7	-4.3
Oc1ccccc1C=NN1CCCCCC1	-0.1	11.2	/	/	/	-6.3	/	/
O=C1/C(=C\c2ccc(O)c(O)c2)C(c2ccccc2)=NN1c1ccccc1	4.0	-0.7	/	/	49.0*	/	35.8*	-2.3
COc1cc(C=NNc2nc(Nc3ccccc3)nc(N3CCOCC3)n2)ccc1OC(=O)c1ccco1	0.3	/	/	/	/	/	/	/
CCCCCC(=O)NN=C(C)c1ccc(NC(=O)c2ccco2)cc1	-1.7	/	/	/	/	/	/	/
COc1cc(CN2CCCCCC2)c([N+](=O)[O-])cc1OC	5.8	-4.7	7.1	-18.9	32.6*	-2.2	-29.9	-7.1
CN(C)/C=C1\NC(=S)N(c2ccccc2)C1=O	18.6	-6.3	?	54.6	73.4*	3.7	50.9*	3.7
Cc1c(Br)c(O)c(Br)c2sc(=O)oc12	1.3	18.0	4.1	33.5	36.3*	?	-34.4	-0.3
Cc1ccc(C(c2sc3ncnn3c2O)N2CCCCC2)cc1 (stereo unspecified)	0.9	-42.5	-1.7	5.3	47.0*	-11.1	-13.6	-10.6
COc1ccc(C=NN(c2ccccc2)c2ccccc2)cc1O	3.9	/	/	/	/	/	/	/

From PubChem BioAssay
